Source: ChEMBL document CHEMBL3352049, “Taxanes with high potency inducing tubulin assembly overcome tumoural cell resistances” (Bioorg Med Chem, 2014)
Calls of active or inactive are those of the source. The calls are words filed in the database; no cut-off is given here.

Assays:
[1] = Cytotoxicity against human A2780AD cells by MTT assay; assay type: functional, cell-based; conditions: A2780 ADR
Tubulin (Bos taurus) = Tubulin (Bos taurus) (UniProt Q6B856+Q862L2+Q862F3); experiment: Induction of calf brain tubulin polymerization assessed as tubulin concentration required to form microtubules by electron microscopy
Outline: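 Critical tubulin concentration found by centrifugation and quantification of the polymer formed. Polymers adsorbed onto formvar/carbon-coated copper grids, stained with 1% uranyl acetate, and viewed by electron microscopy at 100 kV.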

A2780 [2] = experiment: Cytotoxicity against human A2780 cells by MTT assay; assay type: functional, cell-based
[3] = Resistance ratio of IC50 for human A2780AD cells to IC50 for human A2780 cells; assay type: functional, A2780 ADR
[4] = Cytotoxicity against human MCF7/R cells by MTT assay; assay type: functional, cell-based; conditions: MCF7R
HeLa [5] = experiment: Cytotoxicity against human HeLa cells by MTT assay; assay type: functional, cell-based
Outline: (§1)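 MTT assay run as a modified version of an earlier method. IC50 in nM is the mean ± SEM of three independent assays. Relative resistance is the IC50 in the resistant line (1A9 tubulin mutants, or βIII-transfected HeLa) divided by the IC50 in the parental line (1A9 or HeLa).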

HeLa [6] = experiment: Cytotoxicity against human HeLa cells transfected with wild-type tubulin beta3 by MTT assay; assay type: functional, cell-based; outline: as §1
HeLa [7] = experiment: Resistance ratio of IC50 for human HeLa cells transfected with wild-type tubulin beta3 to IC50 for human HeLa cells; assay type: functional
Outline: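 Relative resistance is the IC50 in HeLa cells transfected with wild-type βIII-tubulin divided by the IC50 in parental HeLa cells. Each IC50 (nM) is the mean ± SEM of three independent assays.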

1A9 [8] = experiment: Cytotoxicity against human 1A9 cells by MTT assay; assay type: functional, cell-based; outline: as §1
[9] = Cytotoxicity against human 1A9PTX10 cells by MTT assay; assay type: functional, cell-based; conditions: 1A9/ptx-10; outline: as §1
1A9 [10] = experiment: Resistance ratio of IC50 for human 1A9PTX10 cells to IC50 for human 1A9 cells; assay type: functional
Outline: (§2)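 Relative resistance is the IC50 in the 1A9 tubulin-mutant line divided by the IC50 in parental 1A9 ovarian carcinoma cells. Each IC50 (nM) is the mean ± SEM of three independent assays.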

[11] = Cytotoxicity against human 1A9PTX22 cells by MTT assay; assay type: functional, cell-based; conditions: 1A9/ptx-22; outline: as §1
1A9 [12] = experiment: Resistance ratio of IC50 for human 1A9PTX22 cells to IC50 for human 1A9 cells; assay type: functional; outline: as §2
[13] = Cytotoxicity against human 1A9/A8 cells by MTT assay; assay type: functional, cell-based; outline: as §1
1A9 [14] = experiment: Resistance ratio of IC50 for human 1A9/A8 cells to IC50 for human 1A9 cells; assay type: functional
A549 [15] = experiment: Effect on microtubule cytoskeleton in human A549 cells assessed as induction of micronuleated cells with short microtubules in cytoplasm at 60 to 120 nM after 24 hrs by immunofluorescence assay; assay type: cell-based
Outline: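 A549 cells were grown overnight on coverslips, then given DMSO vehicle or ligand (60 or 120 nM) for 24 h. Cells were permeabilized with Triton X-100 and fixed in 3.7% formaldehyde. Microtubules were stained with DM1A α-tubulin antibody and DNA with Hoechst 33342. Preparations were viewed by epifluorescence microscopy.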

A2780 [16] = experiment: Cell cycle arrest at G2/M phase in human A2780 cells at 30 nM after 20 hrs by flow cytometry; assay type: functional, cell-based
A2780 [17] = experiment: Cell cycle arrest at G2/M phase in human A2780 cells at 60 nM after 20 hrs by flow cytometry; assay type: functional, cell-based
[18] = Cell cycle arrest at G2/M phase in human A2780AD cells at 30 nM after 20 hrs by flow cytometry; assay type: functional, cell-based; conditions: A2780 ADR
[19] = Cell cycle arrest at G2/M phase in human A2780AD cells at 60 nM after 20 hrs by flow cytometry; assay type: functional, cell-based; conditions: A2780 ADR
A549 [20] = experiment: Cell cycle arrest at G2/M phase in human A549 cells at 30 nM after 20 hrs by flow cytometry; assay type: functional, cell-based
A549 [21] = experiment: Cell cycle arrest at G2/M phase in human A549 cells at 60 nM after 20 hrs by flow cytometry; assay type: functional, cell-based
microtubule (Bos taurus) [22] = experiment: Binding affinity to microtubule (Bos taurus) after 30 mins at 26 degC by flutax-2 displacement method
microtubule (Bos taurus) [23] = experiment: Binding affinity to microtubule (Bos taurus) after 30 mins at 27 degC by flutax-2 displacement method
microtubule (Bos taurus) [24] = experiment: Binding affinity to microtubule (Bos taurus) after 30 mins at 30 degC by flutax-2 displacement method
microtubule (Bos taurus) [25] = experiment: Binding affinity to microtubule (Bos taurus) after 30 mins at 32 degC by flutax-2 displacement method
microtubule (Bos taurus) [26] = experiment: Binding affinity to microtubule (Bos taurus) after 30 mins at 35 degC by flutax-2 displacement method
microtubule (Bos taurus) [27] = experiment: Binding affinity to microtubule (Bos taurus) after 30 mins at 37 degC by flutax-2 displacement method
microtubule (Bos taurus) [28] = experiment: Binding affinity to microtubule (Bos taurus) after 30 mins at 40 degC by flutax-2 displacement method
microtubule (Bos taurus) [29] = experiment: Binding affinity to microtubule (Bos taurus) after 30 mins at 42 degC by flutax-2 displacement method
MCF7 = experiment: Cytotoxicity against human MCF7 cells by MTT assay; assay type: functional, cell-based
A549 [30] = experiment: Effect on microtubule cytoskeleton in human A549 cells assessed as induction of MS bundles of microtubules near membrane and nucleus at 50 to 500 nM after 24 hrs by immunofluorescence assay; assay type: cell-based
Outline: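 A549 cells grown overnight on 12 mm round coverslips, then exposed 24 h to DMSO vehicle or ligand at serial concentrations. Permeabilized with Triton X100, fixed in 3.7% formaldehyde. Microtubules stained with DM1A anti-α-tubulin monoclonal, DNA with Hoechst 33342. Viewed by epifluorescence microscopy and imaged with a cooled CCD camera.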

SMILES: CC(=O)O[C@@]12CO[C@@H]1C[C@H](O)[C@@]1(C)C(=O)[C@H](O)C3=C(C)[C@@H](OC(=O)[C@H](O)[C@@H](NC(=O)OC(C)(C)C)c4ccccc4)C[C@@](O)([C@@H](OC(=O)c4ccccc4)[C@H]21)C3(C)C [DOCETAXEL]
- IC50 [1]: 290 nM
- Activity (Tubulin (Bos taurus)): 2.4 µM

SMILES: CC(=O)O[C@@]12CO[C@@H]1C[C@H](O)[C@@]1(C)C(=O)[C@H](OC(=O)C3CC3)C3=C(C)[C@@H](OC(=O)[C@H](O)[C@H](C=C(C)C)NC(=O)OC(C)(C)C)C[C@@](O)([C@@H](OC(=O)c4ccccc4)[C@H]21)C3(C)C
- IC50 (A2780 [2]): 5.2 nM
- IC50 [1]: 10.9 nM
- Ratio IC50 [3]: 2.1
- IC50 [4]: 2.1 nM
- IC50 (HeLa [5]): 2.1 nM
- IC50 (HeLa [6]): 11.2 nM
- Ratio IC50 (HeLa [7]): 5.3
- IC50 (1A9 [8]): 5 nM
- IC50 [9]: 10.8 nM
- Ratio IC50 (1A9 [10]): 2.2
- IC50 [11]: 7.9 nM
- Ratio IC50 (1A9 [12]): 1.6
- IC50 [13]: 12.2 nM
- Ratio IC50 (1A9 [14]): 2.4
- Activity (A549 [15]): Active
- Activity (A2780 [16]): Active
- Activity (A2780 [17]): Active
- Activity [18]: Active
- Activity [19]: Active
- Activity (A549 [20]): Active
- Activity (A549 [21]): Active
- Activity (Tubulin (Bos taurus)): 0.9 µM
- Kb (microtubule (Bos taurus) [22]): 12 ×10⁷ /M
- Kb (microtubule (Bos taurus) [23]): 11 ×10⁷ /M
- Kb (microtubule (Bos taurus) [24]): 10 ×10⁷ /M
- Kb (microtubule (Bos taurus) [25]): 9 ×10⁷ /M
- Kb (microtubule (Bos taurus) [26]): 8 ×10⁷ /M
- Kb (microtubule (Bos taurus) [27]): 7 ×10⁷ /M
- Kb (microtubule (Bos taurus) [28]): 7 ×10⁷ /M
- Kb (microtubule (Bos taurus) [29]): 6 ×10⁷ /M

SMILES: CC(=O)O[C@H]1C(=O)[C@@]2(C)[C@H]([C@H](OC(=O)c3ccccc3)[C@]3(O)C[C@H](OC(=O)[C@H](O)[C@H](CC(C)C)NC(=O)OC(C)(C)C)C(C)=C1C3(C)C)[C@]1(OC(C)=O)CO[C@@H]1C[C@@H]2O
- IC50 (A2780 [2]): 3.7 nM
- IC50 [1]: 29.1 nM
- Ratio IC50 [3]: 7.9
- IC50 (MCF7): 0.35 nM
- IC50 [4]: 2.8 nM
- IC50 (HeLa [5]): 4.4 nM
- IC50 (HeLa [6]): 11.2 nM
- Ratio IC50 (HeLa [7]): 2.5
- IC50 (1A9 [8]): 2.4 nM
- IC50 [9]: 1.75 nM
- Ratio IC50 (1A9 [10]): 0.7
- IC50 [11]: 4.95 nM
- Ratio IC50 (1A9 [12]): 2
- IC50 [13]: 11.5 nM
- Ratio IC50 (1A9 [14]): 4.7
- Activity (A549 [15]): Active
- Activity (A2780 [16]): Active
- Activity (A2780 [17]): Active
- Activity [18]: Active
- Activity [19]: Active
- Activity (A549 [20]): Active
- Activity (A549 [21]): Active
- Activity (Tubulin (Bos taurus)): 1.6 µM
- Kb (microtubule (Bos taurus) [22]): 3 ×10⁷ /M
- Kb (microtubule (Bos taurus) [23]): 2.8 ×10⁷ /M
- Kb (microtubule (Bos taurus) [24]): 2.7 ×10⁷ /M
- Kb (microtubule (Bos taurus) [25]): 2.7 ×10⁷ /M
- Kb (microtubule (Bos taurus) [26]): 2.4 ×10⁷ /M
- Kb (microtubule (Bos taurus) [27]): 2.3 ×10⁷ /M
- Kb (microtubule (Bos taurus) [28]): 2.7 ×10⁷ /M
- Kb (microtubule (Bos taurus) [29]): 2.5 ×10⁷ /M

SMILES: C/C=C(\C)C(=O)N[C@@H](c1ccccc1)[C@@H](O)C(=O)O[C@H]1C[C@@]2(O)[C@@H](OC(=O)c3cccc(N=[N+]=[N-])c3)[C@@H]3[C@]4(OC(C)=O)CO[C@@H]4C[C@H](OC(=O)CC)[C@@]3(C)C(=O)[C@H](O)C(=C1C)C2(C)C
- IC50 [1]: 14 nM
- Ratio IC50 [3]: 5.2
- IC50 (HeLa [5]): 3.2 nM
- IC50 (HeLa [6]): 10.2 nM
- Ratio IC50 (HeLa [7]): 3.2
- IC50 (1A9 [8]): 2.3 nM
- IC50 [9]: 11.6 nM
- Ratio IC50 (1A9 [10]): 5
- IC50 [11]: 1.9 nM
- Ratio IC50 (1A9 [12]): 0.83
- IC50 [13]: 2 nM
- Ratio IC50 (1A9 [14]): 0.9
- Activity (A549 [15]): Active
- Activity (Tubulin (Bos taurus)): 2.9 µM
- Kb (microtubule (Bos taurus) [22]): 124 ×10⁷ /M
- Kb (microtubule (Bos taurus) [24]): 85 ×10⁷ /M
- Kb (microtubule (Bos taurus) [26]): 87 ×10⁷ /M
- Kb (microtubule (Bos taurus) [28]): 52 ×10⁷ /M

SMILES: CC(=O)O[C@H]1C(=O)[C@@]2(C)[C@H]([C@H](OC(=O)c3ccccc3)[C@]3(O)C[C@H](OC(=O)[C@H](O)[C@@H](NC(=O)c4ccccc4)c4ccccc4)C(C)=C1C3(C)C)[C@]1(OC(C)=O)CO[C@@H]1C[C@@H]2O [PACLITAXEL]
- IC50 (A2780 [2]): 0.4 nM
- IC50 [1]: 1240 nM
- IC50 (HeLa [5]): 0.7 nM
- IC50 (1A9 [8]): 3.9 nM
- IC50 [9]: 81.4 nM
- IC50 [11]: 32.8 nM
- IC50 [13]: 4.2 nM
- Activity (A549 [30]): Active
- Activity (Tubulin (Bos taurus)): 4.2 µM

SMILES: CCC(=O)O[C@H]1C(=O)[C@@]2(C)[C@H]([C@H](OC(=O)c3cccc(N=[N+]=[N-])c3)[C@]3(O)C[C@H](OC(=O)[C@H](O)[C@@H](NC(=O)OC(C)(C)C)c4ccccc4)C(C)=C1C3(C)C)[C@]1(OC(C)=O)CO[C@@H]1C[C@@H]2O
- IC50 (A2780 [2]): 7 nM
- IC50 [1]: 9.1 nM
- Ratio IC50 [3]: 1.3
- IC50 (MCF7): 1.9 nM
- IC50 [4]: 153 nM
- IC50 (HeLa [5]): 9.2 nM
- IC50 (HeLa [6]): 16 nM
- Ratio IC50 (HeLa [7]): 1.7
- IC50 (1A9 [8]): 3.1 nM
- IC50 [9]: 2.4 nM
- Ratio IC50 (1A9 [10]): 0.4
- IC50 [11]: 12 nM
- IC50 [13]: 3.8 nM
- Ratio IC50 (1A9 [14]): 1.2
- Activity (A549 [15]): Active
- Activity (Tubulin (Bos taurus)): 3.6 µM
- Kb (microtubule (Bos taurus) [22]): 612 ×10⁷ /M
- Kb (microtubule (Bos taurus) [24]): 748 ×10⁷ /M
- Kb (microtubule (Bos taurus) [26]): 628 ×10⁷ /M
- Kb (microtubule (Bos taurus) [28]): 355 ×10⁷ /M
